This sample holds only a part of the variants without activity.
B1: tRNA (parent)
chain: GUUCCGUUGGCGUAAUGGUAACGCGUCUCCCUCCUAAGGAGAAGACUGCGGGUUCGAGUCCCGUACGGAACG

Variants of: B1
Test: yeast fitness relative to wild type (ratio to wild type); higher = fitter; tRNA-Arg(CCU), competitive growth, 37 C, YPD
Outline: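 Changes in genotype frequencies gave Darwinian fitness relative to wild type. Frequencies were read by 100-nucleotide paired-end sequencing of gene amplicons before and after pooled Saccharomyces cerevisiae strains, carrying tRNA-Arg(CCU) gene variants at the native locus, were competed in YPD at 37°C for 24 hours in six replicates. A genotype was kept only with ≥ 100 starting reads, and estimates < 0.5 were set to 0.5.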

Variant	yeast fitness
GUUCCGUUGGCGUAAUUGUAACGCGUCUCCCUCCUAAGGAGAAGAAUGCGGGUUCGAGUCCCGUACGGAACG	0.785
GUUCCCUUGGCGUAAUGGUAACGCGUCUCCCUCCUAAGGAGAAGACUGCGGGUUCGAGUGCCGUUCGGAACG	≤ 0.5
GUUCCGUUGGCGUAAUGGUAACGCGUCUCCCUCCUAAGGACAAGACUGCGGGUUCCAGUCCCGUACGGAACG	0.557
GUUCCGUUGGCGUUAUGGUAACACGUCUCCUUCCUAAGGAGAUGACUGCGGGUUCGAGUCCCGUACGGAACG	≤ 0.5
GUUCCGUUGGCGUAUUGGUAACGCGUCUCCCUCCUAAGGCGAAGACUGUGGGUUCGAGUCCCGUACGGAACG	0.528
GUUCCGUUGGCGGAAUGGUAACGCGACUCCCUCCUAAGGAGAAGCCUGCGGGUUCGAGUCCCGUACGGCACG	0.577
GAUCCGUUGGCGUAAUGGUAACGCGUCUCCCUCGUAAGGAGAAGACUGAAGGUUCGAGUCCCGUACGGAACG	0.517
GUUCCGUUGGCGUACUGGUAACGCGUUACCCUCCUAAGGUGAAGACUGCGGGUUCGAGUCCCGUACGGAACG	≤ 0.5
GUUCCGUUGGCGUAAUGGUAACGCGUUUCCCUCCUAAGGAGAAGACUGCGCGUUCGAGCCCCGUACGGAACG	≤ 0.5
GUUCAGUUGGCGUAAUAGUACCGCGUCUCCCUGCUAAGGAGAUGACUGCGGGUUCGAGUCCCGUACGGAACG	≤ 0.5
GUUCCGUUGGCGUAAUAGUAACGCGUCUCCCUCCUAAGGAGAAGAGUGCGGGUCCGAGUCCCGUACGGAACG	0.562
GUUCCGUUGGCGUAAUGGUAACGCGUCUCCCUCCUAAGGAGAAAACUGGGGGUUCGAGUCCCGUUCGGAACG	0.547
GUUCAGUUGGCGUAAUGGUAACGCGUCUCCCUCCUAAGGCGAAGACUGCGGGUUCGAGUCCCGUACGGAACG	0.727
GUUCCGUUGGCGUAAUGGUAACGCGUCUAUCUCUUAAGGAGAAGACUGCGGGUUCGAGUCUCGUAAGGAACG	≤ 0.5
GUACCGUUGGCGUAAUGGUAACGCGUUUCCCUCCUAAGGAGAAGACUGCGGGUUCGAGUACCGUACGGAACG	≤ 0.5
GUUCCGUUGGGGUACUGGUAACGCGUCUCCCUCUUAAGGAGAAGACUGCGGGUUCGAGUCCCGUCCGGAACG	≤ 0.5
GUCCUGGUGGCGUAAUGGUAAUGCGUGUCCCUCCUAAGGAGAAGACUGCGGGUUCGAAUCCCGUACGGAACG	≤ 0.5
GUUCCGUUGGCGUAAUGGUAACGCGUCUCCCUCCUAAGGAGAACACUGGGGGUUCGAGUCCCGAACGGAACG	≤ 0.5
GUUCCGUUGGCGUAGUGGUAACGGGUCUCCGUCCUAAGGAGAAGACUGCAGGUUCGAGUCCCGUACGGAACG	≤ 0.5

Variant	yeast fitness
GUUCCGUUGGCGUAAUGGUAGCGCGUCGCCCUCCUAAGGAGAAGACUGCGGGUUCGAGUCCGGUACGGAACG	≤ 0.5
GUUCCGUUGGCGUAAUGGUCACGCGUCUUCCUCCUAAGGAGAAGACUGGGGGUUCGAGUCCCGUACGGAACG	0.612
GUUCCGUUGGCGUAAUGCUAACGCGUCUCCCUCCUAAGGAGAAGACUGCGGGUUCGUGUCCCGUACCGAACG	≤ 0.5
GUUCCGUUGGCGUAAUGGUAACGCGUCUCCGUCCUAAGGAGAAGACUGCGGGUUCGAGUCCCGCACAGAACG	≤ 0.5
GUUCCGUUGGCGUAAUGGUAAUGCGUCUUCCUCCUAAGGAAAAGACUACGGGUUCGAGUCCAGUACGGAACG	0.611
GUUUCGUUGGUGUAAUGGUAACGAGUCUCCCUCCUAAGGAGAAGACGGCGGGUUCGAGUCCCGUACGGAACG	0.557
GUUCCGUUGGCGUAAUGGUAACGCGUCUCCCUCCUGAGGAGAAGACUGCGGGUUCGAGUCCCGGAAGGAACG	≤ 0.5
GUUCCGUUGACGUUAUGGUAACGCGUCUCCCUCCUAAGGAGAAGACUGCGGGUUCGAGUCCCGUACGGAACG	≤ 0.5
GUUUCGUUCGCGUAAUGGUAACGCGUCUCCCUCCUAAGGAGAAGACUGCGGGUUCGAGUCCCGUACGGCACG	0.594
GUUCCGUUGGCGUAGUGGUAACGCGUCUCUCUCCUAAGGAGAAGACUGCGGGUUCGAGUCCCGUACGGUACG	0.609
GUUCCGUUGGCGUAAUAGUAACGCGUCCCCCUCCUAAGGAGCAGACAGCGGGUUCGAGUCCCGUAUGGAACG	≤ 0.5
GUUCCGUUGCCGUAAUGGUAACCCGUCUCCCUCCUAAGGAGAAGUCUGCGGGUUCGAGGCCCGUACGGAACG	0.528
GUUCCGUUGGCGUAUUGGUAACGCGUCUCCCUCCUAACAAGACGACUACGGGUUCGAGUCCCGUACGGAACG	≤ 0.5
GUUCCGUUGGCGUAAUGGUAACGGGUCUGCCUCCUAAGCAGAAGACUGCGGGUUAGAGUCCCGUACGGAACG	0.592
GUUCCGUAGGCGUAUUGGUAACGCGUCUGCCUCCUAAGGAAAAGACUGGGGGUUCGGGUCCCGUACGGAACG	≤ 0.5
GUUCCGUUCGCGUAAUGGUAAGGCGUCUCCCUGCUAAGGAGAAGACUGCGGGUUCGAGUCCCCUACGGAACG	≤ 0.5
GUUCCGUUGGCGUAAUGGUAACGCGUCUCCCUCCUAAGGAGAAGACUGCGAGUUCGAGUGCCGUACGGAACG	0.596
GUUCGGUUGGCGUAAUGGUAACGCGUCUCCCUCCUAAGCAGAAGACUGCGGGUUCGAGUCCCGUACGGUACG	0.538
GUUCCGUUGGCGUAAUGGUUACGCGUCUCCCUUCUAAGGAGAAGACUGCGGGUUCGAGUCCCGUACGGAACG	0.675

From the RNAGym collection of RNA variant scans (doi:10.1126/science.aae0568)
